Results: ChEMBL document CHEMBL3259621, “Novel merosesquiterpene exerts a potent antitumor activity against breast cancer cells in vitro and in vivo” (Eur J Med Chem, 2014)

Tests used:
MCF7 = test: Cytotoxicity against human MCF7 cells after 3 days by SRB assay; type: functional, cell-based; conditions: MCF7, 72 h
Outline: (§1)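 Cells seeded in quadruplicate at 5 × 10³ cells/cm². Compound added at 24 h over increasing concentrations for 3 days. Cells fixed with cold 10% TCA, stained with 0.4% sulforhodamine B in 1% acetic acid, dye solubilized in 10 mM Tris pH 10.5, OD read at 492 nm. IC50 taken by linear interpolation of the semi-log dose-response curve. DMSO below 0.1% final.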

A549 = test: Cytotoxicity against human A549 cells after 3 days by SRB assay; type: functional, cell-based; conditions: A549, 72 h; outline: as §1
T84 = test: Cytotoxicity against human T84 cells after 3 days by SRB assay; type: functional, cell-based; conditions: T84, 72 h; outline: as §1
[1] = Cytotoxicity against mouse E0771 cells after 3 days by SRB assay; type: functional, cell-based; conditions: E0771, 72 h
Outline: (§2)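 Cells seeded at 5 × 10³ cells/cm² in quadruplicate and, after 24 h, treated with increasing concentrations for 3 days. Compounds diluted from DMSO stock, final DMSO <0.1% v/v. Cells were fixed with cold 10% TCA, stained with 0.4% sulforhodamine B in 1% acetic acid, and dye solubilised in 10 mM Tris-base pH 10.5. OD read at 492 nm. IC50 obtained by linear interpolation on a semi-log dose-response curve.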

MDA-MB-231 = test: Cytotoxicity against human MDA-MB-231 cells after 3 days by SRB assay; type: functional, cell-based; conditions: MDA-MB-231, 72 h; outline: as §2
T47D = test: Cytotoxicity against human T47D cells after 3 days by SRB assay; type: functional, cell-based; conditions: 72 h; outline: as §2
[2] = Cytotoxicity against human MCF10A cells after 3 days by SRB assay; type: cell-based; conditions: MCF-10A, 72 h; outline: as §2
HT-29 = test: Cytotoxicity against human HT-29 cells after 3 days by SRB assay; type: functional, cell-based; conditions: HT-29, 72 h; outline: as §2
RKO = test: Cytotoxicity against human RKO cells after 3 days by SRB assay; type: functional, cell-based; conditions: 72 h; outline: as §2
SW480 = test: Cytotoxicity against human SW480 cells after 3 days by SRB assay; type: functional, cell-based; conditions: SW480, 72 h; outline: as §2
[3] = Cytotoxicity against human CCD-18Co cells after 3 days by SRB assay; type: cell-based; conditions: 72 h; outline: as §2
[4] = Therapeutic index, ratio of IC50 for human MCF10A cells to IC50 for human MCF7 cells; type: cell-based, MCF-10A; conditions: MCF10A cells versus MCF7 cells, read-out: Ratio IC50
[5] = Therapeutic index, ratio of IC50 for human MCF10A cells to IC50 for human MDA-MB-231 cells; type: cell-based, MCF-10A; conditions: MCF10A cells versus MDA-MB-231 cells, read-out: Ratio IC50
[6] = Therapeutic index, ratio of IC50 for human MCF10A cells to IC50 for human T47D cells; type: cell-based, MCF-10A; conditions: MCF10A cells versus T47D cells, read-out: Ratio IC50
[7] = Therapeutic index, ratio of IC50 for human MCF10A cells to IC50 for mouse E0771 cells; type: cell-based, MCF-10A; conditions: MCF10A cells versus E0771 cells, read-out: Ratio IC50
[8] = Therapeutic index, ratio of IC50 for human CCD-18Co cells to IC50 for human T84 cells; type: cell-based, T84; CCD-18Co; conditions: CCD-18Co cells versus T84 cells, read-out: Ratio IC50
[9] = Therapeutic index, ratio of IC50 for human CCD-18Co cells to IC50 for human HT-29 cells; type: cell-based; conditions: CCD-18Co cells versus HT-29 cells, read-out: Ratio IC50
[10] = Therapeutic index, ratio of IC50 for human CCD-18Co cells to IC50 for human RKO cells; type: cell-based; conditions: CCD-18Co cells versus RKO cells, read-out: Ratio IC50
[11] = Therapeutic index, ratio of IC50 for human CCD-18Co cells to IC50 for human SW480 cells; type: cell-based; conditions: CCD-18Co cells versus SW480 cells, read-out: Ratio IC50

Row | Structure (SMILES) | IC50 (MCF7) | IC50 (A549) | IC50 (T84) | further results
1 | C=C1CC[C@@H]2[C@](C)(CCC[C@]2(C)C(=O)OC)[C@H]1Cc1c(C)cccc1C(=O)OC | 40.4 µM | 28.1 µM | 29 µM | –
2 | C=C1CC[C@@H]2[C@](C)(CCC[C@]2(C)C(=O)OC)[C@H]1Cc1c(C)ccc(C(=O)OC)c1C(=O)OC | 33 µM | 19.9 µM | 25 µM | –
3 | C=C1CC[C@@H]2[C@](C)(CCC[C@]2(C)C(=O)OC)[C@H]1Cc1c(C)cccc1C#N | 39.6 µM | 20.2 µM | 23.7 µM | –
4 | C=C1CC[C@@H]2[C@](C)(CCC[C@]2(C)C(=O)OC)[C@H]1Cc1c(C)ccc2c1C(=O)C(O)=CC2=O | 38.4 µM | 41.2 µM | 30 µM | –
5 | C=C1CC[C@@H]2[C@](C)(CCC[C@]2(C)C(=O)OC)[C@H]1Cc1c(C)ccc2c1C(=O)C(OC)=CC2=O | 16 µM | 17.5 µM | 16.7 µM | –
6 | O=c1[nH]cc(F)c(=O)[nH]1 [FLUOROURACIL] | 2.86 µM | – | – | IC50 [1]: 0.28 µM; IC50 (MDA-MB-231): 18.1 µM; IC50 (T47D): 10.6 µM; IC50 [2]: 8.06 µM; IC50 (HT-29): 2.58 µM; IC50 (RKO): 4.39 µM; IC50 (SW480): 3.69 µM; IC50 [3]: 9.26 µM; selectivity ratio [4]: 2.82; selectivity ratio [5]: 0.44; selectivity ratio [6]: 0.76; selectivity ratio [7]: 28.8; selectivity ratio [8]: 2.76; selectivity ratio [9]: 3.6; selectivity ratio [10]: 2.11; selectivity ratio [11]: 2.51
7 | C=C1CC[C@@H]2[C@](C)(CCC[C@]2(C)C(=O)OC)[C@H]1Cc1c(C)ccc(C(=O)OC)c1O | 45.1 µM | 27 µM | 40 µM | –
